The list is not random: actives were taken first. Their share in the collection is about 2.5%.
MsrA inhibitor: bovine MsrA inhibition | 360,000 tested, 0.75% active | inhibition, % at 15.5 µM | purified bovine MsrA, absorbance read-out;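 further: 0% = vehicle wells with enzyme and 100% = reference inhibitor wells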
bovine MsrA act: activates bovine MsrA enzyme; activation, % at 10.6 µM; 360,000 tested, 0.3% active; purified bovine MsrA, absorbance read-out; in the data active means activation above about 7.5%;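 further: 0% = vehicle and 100% = reference activator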
NadD inh: blocks S. aureus nicotinate mononucleotide adenylyltransferase | 360,000 tested, 0.78% active | purified NadD enzyme, colorimetric absorbance read-out | inhibition, % at 20 µM; in the data active means inhibition above about 26%
NR2E3 ag-1: activates human NR2E3 receptor; Q9Y5X4; CHO-S Gal4-NCOR/VP16-NR2E3 two-hybrid, luciferase; inhibition of corepressor binding, % at 3.98 µM; 360,000 tested, 0.35% active; AID 602229;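 active means inhibition above the mean of all tested compounds plus 3 SD, cut at about 70% in these data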;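 further: 0% = DMSO with NR2E3 transfected cells and 100% = cells lacking NR2E3 construct; higher means lower luciferase signal from less NR2E3 corepressor binding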
GalR3 antagonist: blocks the human galanin receptor 3; 360,000 tested, 0.44% active; HEK293 GalR3-CNG cAMP membrane potential fluorescence; galR3 body fused to GalR1 C-terminus; inhibition, % at 3 µM; AID 651719;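 active means inhibition above the screen-wide average plus 3 SD, cut at about 13% in these data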;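 further: forskolin and galanin both at EC90 stimulate the cells; cAMP rise reported by CNG channel membrane potential dye signal; 0% = forskolin plus galanin with DMSO and 100% = forskolin alone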
Target sequence (O60755 1-299 limits assumed): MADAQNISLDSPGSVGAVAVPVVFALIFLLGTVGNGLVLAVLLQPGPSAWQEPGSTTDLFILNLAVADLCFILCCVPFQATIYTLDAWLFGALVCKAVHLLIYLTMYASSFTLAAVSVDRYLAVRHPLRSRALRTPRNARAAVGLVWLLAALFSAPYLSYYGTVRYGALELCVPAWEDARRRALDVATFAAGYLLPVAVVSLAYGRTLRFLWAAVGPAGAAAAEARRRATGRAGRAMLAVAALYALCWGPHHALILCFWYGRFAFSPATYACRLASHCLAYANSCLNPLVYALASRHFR
NR2E3 ag-2: agonists of human nuclear receptor NR2E3; 320,000 tested, 0.12% active; GST-NR2E3/biotin-RetCOR TR-FRET, 1536-well; inhibition of corepressor binding, % at 4.78 µM; Q9Y5X4;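 active means percent inhibition above the cutoff of mean plus 3 SD of all tested compounds, set per screening campaign, cut at about 20% in these data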;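 further: 0% = DMSO wells and 100% = biotin wells as full block of FRET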
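Test system – NR2E3–RetCOR corepressor complex · Quantity – NR2E3 fusion 1.35 nM · Buffer or medium – Tris pH 7.5 · Incubation – Compound–protein incubation for 5 h at 4 °C · Technique – TR-FRET, Eu(K)-anti-GST donor, streptavidin-D2 acceptor, ex 340, em 617/671 nm · Evaluation – percent inhibition of 671/617 nm emission ratio versus biotin and DMSO controls · Plate – 1536-well format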
MsrA conf: bovine MsrA inhibition, confirmed; purified bovine MsrA, absorbance read-out; inhibition, % at 15.5 µM; 2,300 tested, 41% active; AID 651822; shares compounds with MsrA inhibitor;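 further: coupled to thioredoxin reductase with NADPH and selenocystamine and DMSO as substrate; 0% = vehicle only and 100% = full effect of reference inhibitor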
* hit, by the source's call. Unless noted, no stated cut-off is given here; in the data, active means inhibition above about 4.5%; inactive means the rest.

Screening O=C(COc1ccc2oc(-c3ccco3)cc(=O)c2c1)N1CCCCC1 returned MsrA inhibitor 4.7*, bovine MsrA act -6, NadD inh -3, NR2E3 ag-1 -50, GalR3 antagonist 5, NR2E3 ag-2 3 and MsrA conf 3.
`O=C(N/N=C/c1ccc2ncccc2c1)c1ccco1` gave MsrA inhibitor 5.2*, bovine MsrA act -10, NadD inh -4, NR2E3 ag-1 -126, GalR3 antagonist -2, NR2E3 ag-2 -1 and MsrA conf 3.
C=CCc1c(C)nc(C)nc1N/N=C/c1ccc([N+](=O)[O-])cc1 was read as MsrA inhibitor 7.0*, bovine MsrA act -4, NadD inh -1, NR2E3 ag-1 -10, GalR3 antagonist -2, NR2E3 ag-2 -3 and MsrA conf 5.
Cc1ccc(N2C(=O)c3ccccc3C2C(=O)c2ccc(O)cc2O)cc1 (stereo not given) was read as MsrA inhibitor 6.2*, bovine MsrA act -6, NadD inh 3, NR2E3 ag-1 11, GalR3 antagonist 0, NR2E3 ag-2 0 and MsrA conf 6.0*.
COC(=O)CSC1=C(C#N)C(=O)NC2(CCCCC2)S1 was read as MsrA inhibitor 5.7*, bovine MsrA act -17, NadD inh 3, NR2E3 ag-1 -4, GalR3 antagonist 4, NR2E3 ag-2 -1 and MsrA conf 4.
Cc1ccc(NC2=C/C(=N/S(=O)(=O)c3cccs3)c3ccccc3C2=O)cc1 was read as MsrA inhibitor 14*, bovine MsrA act 4, NadD inh 4, NR2E3 ag-1 14, GalR3 antagonist 3, NR2E3 ag-2 2 and MsrA conf 24*.
Fc1ccccc1/C=N/Nc1ncnc2nc[nH]c12 was read as MsrA inhibitor 8.9*, bovine MsrA act -5, NadD inh -1, NR2E3 ag-1 -56, GalR3 antagonist -1, NR2E3 ag-2 1 and MsrA conf 4.
`COc1ccc(/C=N/Nc2nnc(Cc3ccccc3)c(=O)[nH]2)cc1` gave MsrA inhibitor 1, bovine MsrA act -1, NadD inh -1, NR2E3 ag-1 -5, GalR3 antagonist -9 and NR2E3 ag-2 2.
For O=C(CCCCCn1c(=S)[nH]c2ccc(Br)cc2c1=O)NCC1CCCO1 (stereo not given) the results were MsrA inhibitor 1, bovine MsrA act -4, NadD inh 4, NR2E3 ag-1 -10, GalR3 antagonist -2 and NR2E3 ag-2 -1.
For CC(C)(C)OC(=O)N1CCCN(C(c2ccnc3ccccc23)c2nnnn2-c2ccc3c(c2)OCCO3)CC1 (stereo not given) the results were MsrA inhibitor 0, bovine MsrA act -10, NadD inh 5, NR2E3 ag-1 -16 and GalR3 antagonist -4.
`NC(=N\N=Cc1ccco1)/C(N)=N/N=Cc1ccco1` gave MsrA inhibitor 4.8*, bovine MsrA act 0, NadD inh 4, NR2E3 ag-1 -33, GalR3 antagonist -5 and MsrA conf 6.4*.
Screening NS(=O)(=O)c1ccc(CCNC(=O)c2ccc(Cl)nc2)cc1 returned MsrA inhibitor 0, bovine MsrA act 0, NadD inh -4, NR2E3 ag-1 -27, GalR3 antagonist -12 and NR2E3 ag-2 -3.
For Cn1c(-c2cc3ccccc3oc2=O)nc2ccccc21 the results were MsrA inhibitor 3, bovine MsrA act -4, NadD inh -5, NR2E3 ag-1 -68, GalR3 antagonist -2 and NR2E3 ag-2 -2.
Screening Cc1cccc(C(=O)Nc2cccc(OCC(=O)O)c2)c1 returned MsrA inhibitor 0, bovine MsrA act -1, NadD inh -4, NR2E3 ag-1 -7, GalR3 antagonist 4 and NR2E3 ag-2 2.
Screening Cc1ccsc1/C=N/n1c(C2CCCCC2)n[nH]c1=S returned MsrA inhibitor 11*, bovine MsrA act -4, NadD inh -2, NR2E3 ag-1 -11, GalR3 antagonist -7, NR2E3 ag-2 -3 and MsrA conf 6.1*.
For CCN(CC)c1ccc(/C=N/NC(=O)C2CC2)cc1 the results were MsrA inhibitor 5.8*, bovine MsrA act -5, NadD inh -5, NR2E3 ag-1 -23, GalR3 antagonist -1, NR2E3 ag-2 -3 and MsrA conf 5.5*.

Screening results deposited in PubChem by several laboratories.
